From ChEMBL document CHEMBL3259728, “Design, synthesis and biological evaluation of some novel substituted quinazolines as antitumor agents” (2014)

Legend:
Type in all cases: functional
MDA-MB-468 = assay: Growth inhibition of human MDA-MB-468 cells assessed as cell growth at 10 uM after 48 hrs by SRB assay; settings: MDA-MB-468, 48 h, read-out: GI
How it was run: (§1)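 NCI-60 primary one-dose screen run at the US NCI, with human tumour lines from nine cancer types. Compound added once at 10^-5 M, followed by 48 h incubation. End point was sulforhodamine B protein staining read spectrophotometrically. Result given as percent growth of treated cells against untreated controls, reported as % growth inhibition.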

MDA-MB-435 = assay: Growth inhibition of human MDA-MB-435 cells at 10 uM after 48 hrs by SRB assay; settings: MDA-MB-435, 48 h, read-out: GI; how it was run: as §1
HT-29 = assay: Growth inhibition of human HT-29 cells at 10 uM after 48 hrs by SRB assay; settings: HT-29, 48 h, read-out: GI; how it was run: as §1
[1] = Growth inhibition of human UACC257 cells at 10 uM after 48 hrs by SRB assay; settings: UACC-257, 48 h, read-out: GI; how it was run: as §1
MCF7 = assay: Growth inhibition of human MCF7 cells at 10 uM after 48 hrs by SRB assay; settings: MCF7, 48 h, read-out: GI; how it was run: as §1
[2] = Growth inhibition of human NCI-ADR-RES cells at 10 uM after 48 hrs by SRB assay; settings: read-out: GI; how it was run: as §1
SK-MEL-2 = assay: Growth inhibition of human SK-MEL-2 cells at 10 uM after 48 hrs by SRB assay; settings: SK-MEL-2, 48 h, read-out: GI; how it was run: as §1
[3] = Growth inhibition of human LOXIMVI cells at 10 uM after 48 hrs by SRB assay; settings: LOX IMVI, read-out: GI; how it was run: as §1
NCI-H226 = assay: Growth inhibition of human NCI-H226 cells at 10 uM after 48 hrs by SRB assay; settings: NCI-H226, 48 h, read-out: GI; how it was run: as §1
CAKI-1 = assay: Growth inhibition of human CAKI-1 cells at 10 uM after 48 hrs by SRB assay; settings: CAKI-1, 48 h, read-out: GI
How it was run: (§2)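 NCI primary one-dose screen. A single concentration of 10^-5 M was added to the cell culture, followed by 48 h incubation and an SRB protein-dye endpoint read spectrophotometrically. Results are growth percentage relative to untreated control cells, reported as % growth inhibition.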

[4] = Growth inhibition of human MOLT4 cells at 10 uM after 48 hrs by SRB assay; settings: MOLT-4, 48 h, read-out: GI; how it was run: as §1
A549 = assay: Growth inhibition of human A549 cells at 10 uM after 48 hrs by SRB assay; settings: A549, 48 h, read-out: GI; how it was run: as §2
KM12 = assay: Growth inhibition of human KM12 cells at 10 uM after 48 hrs by SRB assay; settings: KM12, 48 h, read-out: GI; how it was run: as §1
[5] = Growth inhibition of human OVCAR4 cells at 10 uM after 48 hrs by SRB assay; settings: OVCAR-4, 48 h, read-out: GI; how it was run: as §1
M14 = assay: Growth inhibition of human M14 cells at 10 uM after 48 hrs by SRB assay; settings: M14, 48 h, read-out: GI; how it was run: as §1
COLO 205 = assay: Growth inhibition of human COLO205 cells at 10 uM after 48 hrs by SRB assay; settings: COLO 205, 48 h, read-out: GI; how it was run: as §2
U-251 = assay: Growth inhibition of human U251 cells at 10 uM after 48 hrs by SRB assay; settings: U-251, 48 h, read-out: GI; how it was run: as §1
[6] = Growth inhibition of human HCC2998 cells at 10 uM after 48 hrs by SRB assay; settings: HCC 2998, 48 h, read-out: GI; how it was run: as §1
NCI-H23 = assay: Growth inhibition of human NCI-H23 cells at 10 uM after 48 hrs by SRB assay; settings: NCI-H23, 48 h, read-out: GI; how it was run: as §1
[7] = Growth inhibition of human OVCAR3 cells at 10 uM after 48 hrs by SRB assay; settings: OVCAR-3, 48 h, read-out: GI; how it was run: as §1
SK-MEL-28 = assay: Growth inhibition of human SK-MEL-28 cells at 10 uM after 48 hrs by SRB assay; settings: SK-MEL-28, 48 h, read-out: GI; how it was run: as §1
SNB-19 = assay: Growth inhibition of human SNB19 cells at 10 uM after 48 hrs by SRB assay; settings: SNB-19, 48 h, read-out: GI; how it was run: as §1
A498 = assay: Growth inhibition of human A498 cells at 10 uM after 48 hrs by SRB assay; settings: A498, 48 h, read-out: GI; how it was run: as §2
PC-3 = assay: Growth inhibition of human PC3 cells at 10 uM after 48 hrs by SRB assay; settings: PC-3, 48 h, read-out: GI; how it was run: as §1
[8] = Growth inhibition of human OVCAR5 cells at 10 uM after 48 hrs by SRB assay; settings: OVCAR-5, 48 h, read-out: GI; how it was run: as §1
SNB-75 = assay: Growth inhibition of human SNB75 cells at 10 uM after 48 hrs by SRB assay; settings: SNB-75, 48 h, read-out: GI; how it was run: as §1
Malme-3M = assay: Growth inhibition of human MALME-3M cells at 10 uM after 48 hrs by SRB assay; settings: read-out: GI; how it was run: as §1
[9] = Growth inhibition of human OVCAR8 cells at 10 uM after 48 hrs by SRB assay; settings: OVCAR-8, 48 h, read-out: GI; how it was run: as §1
HCT-116 = assay: Growth inhibition of human HCT116 cells at 10 uM after 48 hrs by SRB assay; settings: HCT-116, 48 h, read-out: GI; how it was run: as §1
NCI-H460 = assay: Growth inhibition of human NCI-H460 cells at 10 uM after 48 hrs by SRB assay; settings: NCI-H460, 48 h, read-out: GI; how it was run: as §1
786-0 = assay: Growth inhibition of human 786-0 cells at 10 uM after 48 hrs by SRB assay; settings: 786-0, 48 h, read-out: GI; how it was run: as §2
[10] = Growth inhibition of human BT549 cells at 10 uM after 48 hrs by SRB assay; settings: BT-549, 48 h, read-out: GI; how it was run: as §2
[11] = Growth inhibition of human UACC62 cells at 10 uM after 48 hrs by SRB assay; settings: UACC-62, 48 h, read-out: GI; how it was run: as §1
ACHN = assay: Growth inhibition of human ACHN cells at 10 uM after 48 hrs by SRB assay; settings: read-out: GI; how it was run: as §2
RPMI-8226 = assay: Growth inhibition of human RPMI8226 cells at 10 uM after 48 hrs by SRB assay; settings: RPMI-8226, 48 h, read-out: GI; how it was run: as §1
HOP-62 = assay: Growth inhibition of human HOP62 cells at 10 uM after 48 hrs by SRB assay; settings: HOP-62, 48 h, read-out: GI; how it was run: as §1
DU-145 = assay: Growth inhibition of human DU145 cells at 10 uM after 48 hrs by SRB assay; settings: DU-145, 48 h, read-out: GI; how it was run: as §1
NCI-H522 = assay: Growth inhibition of human NCI-H522 cells at 10 uM after 48 hrs by SRB assay; settings: NCI-H522, 48 h, read-out: GI; how it was run: as §1

Compound | inhibition of growth at 10 µM (MDA-MB-468) [%] | inhibition of growth at 10 µM (MDA-MB-435) [%] | inhibition of growth at 10 µM (HT-29) [%] | inhibition of growth at 10 µM [1] [%] | inhibition of growth at 10 µM (MCF7) [%] | inhibition of growth at 10 µM [2] [%] | inhibition of growth at 10 µM (SK-MEL-2) [%] | inhibition of growth at 10 µM [3] [%] | inhibition of growth at 10 µM (NCI-H226) [%] | inhibition of growth at 10 µM (CAKI-1) [%] | inhibition of growth at 10 µM [4] [%] | inhibition of growth at 10 µM (A549) [%] | inhibition of growth at 10 µM (KM12) [%] | inhibition of growth at 10 µM [5] [%] | inhibition of growth at 10 µM (M14) [%] | inhibition of growth at 10 µM (COLO 205) [%] | inhibition of growth at 10 µM (U-251) [%] | inhibition of growth at 10 µM [6] [%] | inhibition of growth at 10 µM (NCI-H23) [%] | inhibition of growth at 10 µM [7] [%] | other results
Cc1ccc(C(=O)Nc2ccc(Cl)cc2C(=O)NCc2ccccc2)cc1 | 17 | 98 | 77 | 15 | 47 | 28 | 49 | 21 | < 10 | 23 | 49 | 15 | 40 | 21 | 26 | < 10 | 19 | 14 | < 10 | < 10 | inhibition of growth at 10 µM (SK-MEL-28): 17%; inhibition of growth at 10 µM (SNB-19): < 10%; inhibition of growth at 10 µM (A498): 21%; inhibition of growth at 10 µM (PC-3): 24%; inhibition of growth at 10 µM [8]: < 10%; inhibition of growth at 10 µM (SNB-75): 33%; inhibition of growth at 10 µM (Malme-3M): 12%; inhibition of growth at 10 µM [9]: 13%; inhibition of growth at 10 µM (HCT-116): 11%; inhibition of growth at 10 µM (NCI-H460): < 10%; inhibition of growth at 10 µM (786-0): < 10%; inhibition of growth at 10 µM [10]: < 10%; inhibition of growth at 10 µM [11]: 30%; inhibition of growth at 10 µM (ACHN): 14%; inhibition of growth at 10 µM (RPMI-8226): 23%; inhibition of growth at 10 µM (HOP-62): 12%; inhibition of growth at 10 µM (DU-145): < 10%; inhibition of growth at 10 µM (NCI-H522): 47%
Cc1ccc(-c2nc3ccc(Cl)cc3c(=O)n2NC(=O)CNN)cc1 | < 10 | < 10 | 33 | 23 | 22 | 24 | < 10 | 27 | 35 | 35 | < 10 | 23 | 21 | 80 | 17 | 28 | 58 | < 10 | 13 | 45 | inhibition of growth at 10 µM (SK-MEL-28): 23%; inhibition of growth at 10 µM (SNB-19): 22%; inhibition of growth at 10 µM (A498): 46%; inhibition of growth at 10 µM (PC-3): 33%; inhibition of growth at 10 µM [8]: 18%; inhibition of growth at 10 µM (SNB-75): 25%; inhibition of growth at 10 µM (Malme-3M): 14%; inhibition of growth at 10 µM [9]: 23%; inhibition of growth at 10 µM (HCT-116): 46%; inhibition of growth at 10 µM (NCI-H460): 49%; inhibition of growth at 10 µM (786-0): 22%; inhibition of growth at 10 µM [10]: < 10%; inhibition of growth at 10 µM [11]: 18%; inhibition of growth at 10 µM (ACHN): 42%; inhibition of growth at 10 µM (RPMI-8226): 13%; inhibition of growth at 10 µM (HOP-62): 83%; inhibition of growth at 10 µM (DU-145): 28%; inhibition of growth at 10 µM (NCI-H522): 61%
